We go through 36 sequences from the array DNA melting data of Ke et al. (doi:10.1101/2024.01.08.574731).

Data set [1] in a line: melting temperature; fluorescence melt of hairpins on a sequencing array, two-state fit, raised by 9.35 °C to match UV melts. The conditions noted are these: sodium 0.088 M. The method, boiled down:
(§1)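 Cy3 signals were normalised both to pre-quench Cy3 and to control constructs. They came from library hairpins carrying annealed Cy3 and quencher oligos on a sequenced MiSeq flow cell, imaged in 50 mM Na-HEPES pH 8.0, 25 mM NaCl, in 2.5 °C steps up to 60 °C. Bootstrapped two-state fits gave melting temperature and folding enthalpy, and four replicates were combined by inverse variance. Fitted temperatures were then raised by 9.35 °C to match UV melts.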

Data set [2] in a line: folding enthalpy; higher = less favourable; fluorescence melt of hairpins on a sequencing array, two-state fit. The conditions noted are these: sodium 0.088 M. A digest of the protocol:
as §1

Turning to GCTTCGCGAAAGCCATGC ((.(.((....)).).)), in data set [1], the Tm is 34.6 °C. Besides, the folding enthalpy in data set [2] is -9.05 kcal/mol.

GCTTCGCGAAAGCCCAGC (((..((....))..))): the Tm in data set [1] is 31.2 °C. The folding enthalpy in data set [2] was -7.98 kcal/mol.

For GCTTCGCGAAAGCGATGC ((.((((....)))).)), the Tm in data set [1] stood at 65.7 °C. Further, the folding enthalpy in data set [2] is -17.4 kcal/mol.

For GCTTCGCGAAAGCGTAGC (((.(((....))).))), the Tm in data set [1] came out at 55.7 °C. In data set [2], the folding enthalpy is -42.6 kcal/mol.

Turning to GCTTCGGGAAACCGAAAC (.(((((....))))).), the Tm in data set [1] was determined as 40.2 °C. Also, the folding enthalpy in data set [2] was -15.4 kcal/mol.

As to GCTTCTCGAAAGAGCAGC (((.(((....))).))), the Tm in data set [1] was determined as 46.8 °C. Further, the folding enthalpy in data set [2] was -24 kcal/mol.

Consider GCTTCTGGAAACGGAAGC (((((.(....).))))), for which the Tm in data set [1] was found to be 51.6 °C. Besides, in data set [2], the folding enthalpy was -46.4 kcal/mol.

For the sequence GCTTGAGAAATCAAGC ((((((....)))))), the Tm in data set [1] came out at 55.8 °C. Further, the folding enthalpy in data set [2] is -35.3 kcal/mol.

In the case of GCTTGAGCGAAAGCTAGC (((..(((....)))))), the Tm in data set [1] was determined as 47.8 °C. Also, the folding enthalpy in data set [2] was -13.9 kcal/mol.

For the sequence GCTTGAGGAAACTCAAGC (((((((....))))))), the Tm in data set [1] was determined as 62.8 °C. Also, the folding enthalpy in data set [2] was -41.9 kcal/mol.

Regarding GCTTGAGGAAACTCAGGC ((.((((....)))).)), in data set [1], the Tm is 47.6 °C. For the same sequence, the folding enthalpy in data set [2] was -32.9 kcal/mol.

GCTTGCCCGAAAGGGAGC (((..(((....)))))): the Tm in data set [1] turned out to be 48.1 °C. In data set [2], the folding enthalpy was -14.7 kcal/mol.

Regarding GCTTGCGAAAGCAAAAGC ((((((....)))..))), the Tm in data set [1] worked out at 52.8 °C. In data set [2], the folding enthalpy is -17.8 kcal/mol.

Consider GCTTGCGAAAGCAGCAGC ((((((....)))..))), for which, in data set [1], the Tm is 46.4 °C. Also, in data set [2], the folding enthalpy was -11.4 kcal/mol.

Turning to GCTTGCGGAAACACAAGC (((((.(....).))))), in data set [1], the Tm was found to be 46.8 °C. The folding enthalpy in data set [2] was -23.6 kcal/mol.

As for GCTTGCGGAAACGCAGGC ((.((((....)))).)), the Tm in data set [1] was found to be 62.8 °C. Besides, in data set [2], the folding enthalpy is -35.1 kcal/mol.

GCTTGGCGAAAGCACAGC (((..((....))..))): the Tm in data set [1] is 42.2 °C. Further, the folding enthalpy in data set [2] was -18.2 kcal/mol.

For GCTTGGCGAAAGCATAGC (((..((....))..))), in data set [1], the Tm turned out to be 46.2 °C. Moreover, in data set [2], the folding enthalpy was -20.3 kcal/mol.

In the case of GCTTGGCGAAAGCCAGC (((.(((....)))))), the Tm in data set [1] stood at 59 °C. For the same sequence, the folding enthalpy in data set [2] is -14.3 kcal/mol.

For GCTTGGCGAAAGCCGCGC ((..(((....)))..)), the Tm in data set [1] worked out at 57.6 °C. In data set [2], the folding enthalpy is -15.6 kcal/mol.

In the case of GCTTGGCGAAAGCCTCGC ((..(((....)))..)), the Tm in data set [1] came out at 41.8 °C. Also, the folding enthalpy in data set [2] was -17.4 kcal/mol.

GCTTGGCGAAAGCCTGGC ((..(((....)))..)): the Tm in data set [1] is 52.3 °C. In data set [2], the folding enthalpy is -17.4 kcal/mol.

For the sequence GCTTGGCGAAAGCTAAGC ((((.((....)).)))), the Tm in data set [1] was found to be 64.7 °C. Also, the folding enthalpy in data set [2] was -30 kcal/mol.

As to GCTTGGGGAAACTCAAGC (((((.(....).))))), the Tm in data set [1] was 51.3 °C. Further, the folding enthalpy in data set [2] is -35.8 kcal/mol.

In the case of GCTTGGTCGAAAGACAGC (((..(((....)))))), the Tm in data set [1] is 43.2 °C. Besides, the folding enthalpy in data set [2] was -14.8 kcal/mol.

For GCTTGTCGAAAGACAGC (((.(((....)))))), the Tm in data set [1] was 52.9 °C. Moreover, the folding enthalpy in data set [2] is -19.9 kcal/mol.

Take GCTTGTGGAAACACAGGC ((.((((....)))).)): in data set [1], the Tm is 52 °C. The folding enthalpy in data set [2] was -27.2 kcal/mol.

Regarding GCTTGTGGAAACATAAGC ((((.((....)).)))), the Tm in data set [1] turned out to be 46.8 °C. The folding enthalpy in data set [2] was -29.9 kcal/mol.

Turning to GCTTTATCGAAAGATAGC (((..(((....)))))), in data set [1], the Tm turned out to be 31.6 °C. Further, the folding enthalpy in data set [2] is -12.2 kcal/mol.

For GCTTTCCGAAAGGACAGC (((.(((....))).))), the Tm in data set [1] came to 49.9 °C. For the same sequence, in data set [2], the folding enthalpy is -35.7 kcal/mol.

For the sequence GCTTTCGAAAGAAAGAGC ((((((....)))..))), the Tm in data set [1] amounted to 43.5 °C. Moreover, the folding enthalpy in data set [2] is -19.7 kcal/mol.

With GCTTTCGAAAGAAAGC ((((((....)))))), in data set [1], the Tm worked out at 65.1 °C. Besides, the folding enthalpy in data set [2] is -42.3 kcal/mol.

Regarding GCTTTCGAAAGAAATAGC ((((((....)))..))), the Tm in data set [1] was 36.8 °C. In data set [2], the folding enthalpy was -20 kcal/mol.

On to GCTTTCGAAAGAATGAGC ((((((....)))..))), for which, in data set [1], the Tm worked out at 31.9 °C. In addition, the folding enthalpy in data set [2] is -14.8 kcal/mol.

Consider GCTTTCGAAAGAATTAGC ((((((....)))..))), for which, in data set [1], the Tm came to 30.5 °C. Also, the folding enthalpy in data set [2] is -15.1 kcal/mol.

As to GCTTTGAAAAAAGC (((((....))))), the Tm in data set [1] was 47.4 °C. Besides, in data set [2], the folding enthalpy is -21.3 kcal/mol.
